Compound activity as filed in PubChem.
Calb FLC – affects C. albicans growth with fluconazole; C. albicans CaCi-2 (fluconazole-resistant clinical isolate) + fluconazole, Alamar Blue growth, 48 h; growth inhibition, % (concentration not given with the values); 300,000 tested, 0.57% active; AID 1979;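 active = growth inhibition above about 58% in most replicates, limit read from the data, passing the limit was not always enough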;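 also: all wells also contain fluconazole at 8 µg/ml as a sub-toxic cotreatment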
H9c2 TAG inh – inhibitors of triacylglycerol accumulation | H9c2 cells, Nile Red lipid (TAG) fluorescence; cells loaded with 200 µM oleic acid | inhibition, % at 12.5 µM | 230,000 tested, 0.66% active | AID 651582;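 active = pattern-corrected inhibition of lipid staining of at least 50% with the nuclear-stain viability signal not falling by more than 50%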
MC4R ag barr – agonists of human melanocortin 4 receptor (MC4R) beta-arrestin | P32245 | U2OS MC4R beta-arrestin complementation, luminescence; percent of melanotan II response, DMSO zero | activation, % at 8.9 µM | 360,000 tested, 0.98% active;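 active = activation above a per-plate cutoff, the mean activation of sample wells on that plate plus 3 SD, cut at about 8% in these data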
Target sequence (P32245 whole entry, looked up): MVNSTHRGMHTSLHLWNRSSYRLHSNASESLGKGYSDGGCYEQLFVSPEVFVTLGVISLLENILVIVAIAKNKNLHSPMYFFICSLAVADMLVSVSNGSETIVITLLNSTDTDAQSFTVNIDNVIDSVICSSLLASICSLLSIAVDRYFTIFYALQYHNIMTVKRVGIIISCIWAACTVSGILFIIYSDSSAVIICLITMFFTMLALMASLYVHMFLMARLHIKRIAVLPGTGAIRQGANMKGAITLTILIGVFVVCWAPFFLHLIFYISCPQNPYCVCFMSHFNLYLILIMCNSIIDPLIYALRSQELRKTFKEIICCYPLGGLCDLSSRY
MC4R antagonist – antagonists of human melanocortin 4 receptor (MC4R). P32245. MC4R-expressing cells, MTII-stimulated cAMP, LANCE TR-FRET. inhibition, % at 6.5 µM. 360,000 tested, 0.48% active;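 active = inhibition above its plate's cutoff, the mean of tested wells on that plate plus 3 SD, cut at about 29% in these data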
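material = U2OS cells stably expressing human melanocortin 4 receptor (MC4R) | also added = Melanotan II challenge | dosing = single nominal compound dose of 6.5 µM | detection = TR-FRET with Eu-cAMP and labeled anti-cAMP, 671 nm | replication = singlicate | timing = compound 30 min, challenge 1 h, detection 1 h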
GalR3 antag – antagonists of human GalR3; 360,000 tested, 0.44% active; inhibition, % at 3 µM; HEK293 GalR3-CNG cAMP membrane potential fluorescence; galR3 body fused to GalR1 C-terminus;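 active = inhibition above the screen-wide average plus 3 SD, cut at about 13% in these data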;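 also: forskolin and galanin both at EC90 stimulate the cells; cAMP rise reported by CNG channel membrane potential dye signal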
Target sequence (O60755 1-299 limits assumed): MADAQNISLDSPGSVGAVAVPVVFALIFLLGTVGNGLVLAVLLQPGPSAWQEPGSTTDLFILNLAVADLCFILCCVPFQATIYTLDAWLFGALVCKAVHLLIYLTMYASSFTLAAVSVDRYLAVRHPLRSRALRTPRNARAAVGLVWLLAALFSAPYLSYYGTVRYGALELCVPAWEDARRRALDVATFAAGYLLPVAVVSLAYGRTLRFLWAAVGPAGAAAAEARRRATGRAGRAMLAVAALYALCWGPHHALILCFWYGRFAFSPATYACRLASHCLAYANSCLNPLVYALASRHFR
Efflux pump inh – inhibitors of Candida antifungal efflux pumps expressed in yeast | S. cerevisiae Candida pump triplex, Nile Red efflux | inhibition, % at 10 µM | 330,000 tested, 0.44% active | AID 485275;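 active = plate passing quality check with inhibition over a set limit, or well fluorescence over plate mean plus 4 SD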;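 also: Nile Red retained in pooled yeast measured as flow cytometry median fluorescence; higher means more Nile Red kept so more efflux inhibition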
MC4R barr ag – human MC4R beta-arrestin agonism confirmation; 2,400 tested, 31% active; shares compounds with MC4R ag barr; activation, % at 8.9 µM; AID 602192; U2OS MC4R beta-arrestin recruitment, luminescence; scaled DMSO 0%, Melanotan II 100%;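 active = mean activation across replicates above the hit cutoff set in the earlier primary screen, cut at about 8% in these data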
MOR DOR agonist – counter-screen for MC4R agonists: agonists of mu-delta opioid heterodimer | U2OS PathHunter beta-arrestin, beta-gal luminescence; percent of deltorphin B response, DMSO zero | shares compounds with MC4R ag barr | activation, % at 9.2 µM | 2,400 tested, 5.8% active;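 active = mean activation across replicates exceeds the hit threshold derived in the earlier primary screen, cut at about 18% in these data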
Hits are given with their value; n = inactive; x = not tested or not shown. An excerpt weighted towards active compounds, which were near 2.9% of everything screened.

SMILES | Calb FLC | H9c2 TAG inh | MC4R ag barr | MC4R antagonist | GalR3 antag | Efflux pump inh | MC4R barr ag | MOR DOR agonist
O=C(Nc1ccc(Br)cc1)C(c1ccccc1)c1ccccc1 | n | x | 11 | n | n | n | n | n
CCCc1cc(=O)oc2cc(OCC(=O)NCCc3c[nH]c4ccccc34)ccc12 | n | x | 16.8 | n | n | n | 13.6 | 25.4
O=C(O)CCC(=O)N1N=C(c2ccco2)CC1c1cccs1 (stereo not given) | n | x | n | n | n | n | x | x
O=C(NCc1ccc2c(c1)OCO2)c1cc(-c2cc(Cl)ccc2O)n[nH]1 | n | n | 11 | n | n | n | n | n
O=S1(=O)N[C@H](Cc2ccccc2)COc2cccc(NCCO)c21 | x | x | x | x | n | x | x | x
CCOC(=O)c1[nH]c(C)c(C(=O)OCCOc2cccc(C)c2)c1C | n | n | 12 | n | n | n | 8.5 | n
CC(=O)N[C@@H](Cc1c[nH]c2ccccc12)C(=O)OCC(=O)Nc1ccc(Cl)c(S(=O)(=O)N(C)C)c1 | n | n | n | n | n | n | x | x
O=C(Nc1ccccc1)Nc1ccc2ccccc2n1 | n | x | 12 | n | n | n | n | n
c1ccc(Cn2nnc3c(Nc4ccc5c(c4)OCO5)nc(C4CC4)nc32)cc1 | n | x | 18 | n | n | n | n | n
N=c1n(CC(=O)c2ccc(Br)s2)c2ccccc2n1Cc1ccccc1 | n | 53 | 14 | n | n | n | 13 | 18
CC(/C=N/NC(=O)c1cccs1)=C\c1ccccc1 | n | n | 16 | n | n | n | n | n
CN(CC(=O)Nc1c(Cl)cccc1Cl)C(=O)CCCN1C(=O)c2ccccc2C1=O | n | n | n | n | n | n | x | x
CC(C)N1CCCC(C)(C(=O)Nc2nc3ccccc3n2C)C1 (stereo not given) | x | n | n | n | n | x | x | x
CC(=O)Nc1cc(-c2ccc(C(=O)NC3CC3)cc2)cn2c(-c3cccc(C(F)(F)F)c3)cnc12 | x | n | 11 | n | n | x | 20 | n
Cn1c(=O)c(C(=O)CSc2ccccc2)c(N)n(Cc2ccccc2)c1=O | n | n | 30 | n | n | n | n | n
Cc1c(Cc2ccccc2)sc(NC(=O)Cc2ccccc2)c1C(N)=O | n | n | 11 | n | n | n | n | n
COc1ccc(CCN2C(=O)c3ccncc3C2=O)cc1OC | n | n | 14 | n | n | n | n | n
O=C(O)c1ccc(S(=O)(=O)NC2CCCCCC2)cc1 | n | x | n | n | n | n | x | x
Cc1ccc(C(C(=O)NC2CCCCC2)N(C(=O)Cc2c[nH]c3ccccc23)c2ccccc2)o1 (stereo not given) | n | x | 12 | n | n | n | n | n
Cc1ccc(C(=O)NC2CCN(Cc3ccccc3)CC2)cc1S(=O)(=O)N1CCOCC1 | n | n | n | n | n | n | x | x
O=C(Nc1ccccc1)Nc1sccc1-c1nc2ccccc2s1 | n | n | 17 | n | n | n | n | n
C=CCN(CC=C)C(=S)NC(=O)/C=C/c1ccccc1 | n | x | n | n | n | n | x | x
CCOC(=O)c1c(Nc2ccc(OC)cc2)n[nH]c1C | x | x | x | x | n | x | x | x
Cc1cccc(NC(=O)c2ccc(Cl)c(S(=O)(=O)N3CCc4ccccc43)c2)n1 | x | n | n | n | n | n | x | x
COc1ccc(OC)c(-c2cc(C(=O)Nc3cc(C)on3)no2)c1 | n | x | 17 | n | n | n | 10 | n
SMILES | Calb FLC | H9c2 TAG inh | MC4R ag barr | MC4R antagonist | GalR3 antag | Efflux pump inh | MC4R barr ag | MOR DOR agonist
CC(C)(C)[C@@H]1COC(=O)[C@H](Cc2ccc(F)cc2)CC/C=C\C[C@@H](CC(=O)NCCO)C(=O)N1 | x | n | n | n | n | n | x | x
N#CC1=C(N)Oc2cc3ccccc3cc2C1c1cccnc1 (stereo not given) | n | n | n | n | n | n | x | x
CCC(O)(C#CCN1CCCCC1)CC | n | x | n | n | n | n | x | x
CNC(=O)c1cc(S(=O)(=O)NCc2ccncc2)ccc1OC | n | n | n | n | n | n | x | x
COc1ccc(-c2cc(CNc3nc4cc(-c5ccccc5C)sc4c(=O)n3C)on2)cc1 | x | n | n | n | n | x | x | x
Cc1c(C(=O)NCc2ccc(F)cc2)sc(=O)n1Cc1ccccc1 | x | n | n | n | n | x | x | x
O=C(Nc1cccc(N2C(=O)C=CC2=O)c1)c1cccs1 | n | n | n | n | n | n | x | x
CN(C)c1ccccc1-c1cc(NC=O)c2ncc(-c3cccc(C(F)(F)F)c3)n2c1 | x | n | 26.9 | n | n | x | 27.0 | n
O=C(CCC1CCCN(C(=O)C2CCCC2)C1)NCc1ccc(F)c(F)c1 (stereo not given) | n | n | n | n | n | n | x | x
O=C(Nc1ccc(Cl)c(C(F)(F)F)c1)[C@@H]1CC=C[C@@H]2CCN(Cc3ccccc3)C(=O)[C@@H]21 | n | n | n | n | n | n | x | x
NC(=O)[C@@H]1CCCN1C(=O)[C@@H](Cc1ccccc1)NC(=O)[C@H]1O[C@@H](n2ccc(N)nc2=O)[C@H](O)[C@@H]1O | x | x | x | x | n | x | x | x
Cc1cccc(C)c1OCc1nnc(NC(=O)CSc2ccc(Cl)cc2)s1 | n | x | n | n | n | n | x | x
CC(NC(C(=O)c1ccccc1)c1ccccc1)c1ccccc1 (stereo not given) | x | n | 12 | n | n | x | n | n
Cc1ccc(-c2nn3c(C)nnc3s2)cc1NC(=O)c1ccc(-c2cccc(Cl)c2)o1 | n | n | 13 | n | n | x | n | n
